According to ChEMBL document CHEMBL3352809, “Discovery of a Negative Allosteric Modulator of GABAB Receptors” (ACS Med Chem Lett, 2014):
Active and inactive are the calls of the source. The calls are words filed in the database; no cut-off is given here.

Legend:
HEK293 = test: Effect on ERK1/2 protein expression in HEK293 cells at 100 uM by immunoblotting; type: functional, cell-based; details: Homo sapiens
Method in brief: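 ERK1/2 phosphorylation in HEK293 cells overexpressing GABA_B receptors (GB1 + GB2), stimulated with baclofen (100 μM) or CGP7930 (100 μM), with or without test compound at 100 μM. Data are mean SEM of three independent experiments. Significance was taken versus agonist alone.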

[1] = target: T1, GABA-B receptor (Homo sapiens) (UniProt Q9UBS5+O75899); test: Negative allosteric modulation of recombinant HA-tagged GB1 subunit/Flag-tagged GB2 subunit receptor (unknown origin) expressed in HEK293 cells co-expressing Gqi9 G-protein assessed as inhibition of GABA-induced Ca2+ release at 50 uM by fluorescence assay; type: functional, cell-based
Method in brief: (§1)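 Test compound was at 50 μM. Agonists were GABA 100 μM for GABA_B and glutamate 10 μM for mGluR1, 2 and 5. Response was compared with agonist alone. Data are mean SEM of three independent experiments.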

[2] = target: Metabotropic glutamate receptor 1 (Homo sapiens) (UniProt Q13255); test: Negative allosteric modulation of mGluR1 (unknown origin) expressed in HEK293 cells assessed as inhibition of glutamate-induced Ca2+ release at 50 uM by fluorescence assay; type: functional, cell-based; method in brief: as §1
Sequence of Metabotropic glutamate receptor 1 (Homo sapiens) (Q13255 19-1194 limits assumed): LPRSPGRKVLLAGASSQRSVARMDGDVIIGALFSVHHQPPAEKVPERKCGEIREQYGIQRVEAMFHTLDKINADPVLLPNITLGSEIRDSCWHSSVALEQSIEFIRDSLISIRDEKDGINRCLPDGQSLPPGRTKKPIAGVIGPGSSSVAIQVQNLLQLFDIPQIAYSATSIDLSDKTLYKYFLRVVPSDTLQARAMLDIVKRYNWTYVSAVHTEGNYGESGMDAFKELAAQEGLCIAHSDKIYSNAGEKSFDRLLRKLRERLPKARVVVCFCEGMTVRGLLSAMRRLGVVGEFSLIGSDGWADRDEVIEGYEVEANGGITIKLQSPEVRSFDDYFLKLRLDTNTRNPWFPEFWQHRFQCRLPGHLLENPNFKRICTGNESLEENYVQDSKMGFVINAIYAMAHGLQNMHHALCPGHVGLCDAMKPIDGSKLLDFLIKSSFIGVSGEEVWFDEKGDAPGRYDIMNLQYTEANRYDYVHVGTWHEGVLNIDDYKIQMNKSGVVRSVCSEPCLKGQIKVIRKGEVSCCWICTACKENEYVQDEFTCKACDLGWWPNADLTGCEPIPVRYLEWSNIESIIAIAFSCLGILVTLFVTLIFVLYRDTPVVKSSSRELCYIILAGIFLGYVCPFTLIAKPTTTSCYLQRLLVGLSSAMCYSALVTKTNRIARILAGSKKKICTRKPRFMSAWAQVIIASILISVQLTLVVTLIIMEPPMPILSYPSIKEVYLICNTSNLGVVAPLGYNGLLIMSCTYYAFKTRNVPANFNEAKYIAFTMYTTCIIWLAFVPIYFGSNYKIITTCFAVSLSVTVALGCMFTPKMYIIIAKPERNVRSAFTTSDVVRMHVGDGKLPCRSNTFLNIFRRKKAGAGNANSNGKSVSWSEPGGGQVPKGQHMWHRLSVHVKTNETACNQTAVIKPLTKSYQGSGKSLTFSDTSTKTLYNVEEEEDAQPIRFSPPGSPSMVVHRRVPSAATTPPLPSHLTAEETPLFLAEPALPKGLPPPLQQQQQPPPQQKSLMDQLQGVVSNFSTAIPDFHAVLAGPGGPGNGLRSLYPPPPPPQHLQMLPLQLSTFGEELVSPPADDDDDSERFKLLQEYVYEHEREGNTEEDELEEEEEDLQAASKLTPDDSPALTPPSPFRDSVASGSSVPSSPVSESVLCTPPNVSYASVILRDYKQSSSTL

[3] = target: T1, GABA-B receptor (Homo sapiens); test: (§2) Negative allosteric modulation of recombinant HA-tagged GB1 subunit/Flag-tagged GB2 subunit receptor (unknown origin) expressed in HEK293 cells co-expressing Gqi9 G-protein assessed as inhibition of GABA-induced IP production by liquid scintillation counting; type: cell-based
Method in brief: (§3)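 IP3 formation in HEK293 cells overexpressing GABA_B receptors (GB1 + GB2) and Gq_i9 chimeric proteins. Compounds were tested at 100 μM against GABA 1 μM, with GABA dose-response curves run with or without compound. Inhibition curves were run with compound titrated in the presence of 1 μM GABA to derive IC50. Data are mean SEM of three independent experiments.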

GABA-B receptor = GABA-B receptor (Homo sapiens, UniProt O75899+Q9UBS5); test: as §2; type: cell-based; method in brief: as §3
Sequence of GABA-B receptor (Q9UBS5 whole entry): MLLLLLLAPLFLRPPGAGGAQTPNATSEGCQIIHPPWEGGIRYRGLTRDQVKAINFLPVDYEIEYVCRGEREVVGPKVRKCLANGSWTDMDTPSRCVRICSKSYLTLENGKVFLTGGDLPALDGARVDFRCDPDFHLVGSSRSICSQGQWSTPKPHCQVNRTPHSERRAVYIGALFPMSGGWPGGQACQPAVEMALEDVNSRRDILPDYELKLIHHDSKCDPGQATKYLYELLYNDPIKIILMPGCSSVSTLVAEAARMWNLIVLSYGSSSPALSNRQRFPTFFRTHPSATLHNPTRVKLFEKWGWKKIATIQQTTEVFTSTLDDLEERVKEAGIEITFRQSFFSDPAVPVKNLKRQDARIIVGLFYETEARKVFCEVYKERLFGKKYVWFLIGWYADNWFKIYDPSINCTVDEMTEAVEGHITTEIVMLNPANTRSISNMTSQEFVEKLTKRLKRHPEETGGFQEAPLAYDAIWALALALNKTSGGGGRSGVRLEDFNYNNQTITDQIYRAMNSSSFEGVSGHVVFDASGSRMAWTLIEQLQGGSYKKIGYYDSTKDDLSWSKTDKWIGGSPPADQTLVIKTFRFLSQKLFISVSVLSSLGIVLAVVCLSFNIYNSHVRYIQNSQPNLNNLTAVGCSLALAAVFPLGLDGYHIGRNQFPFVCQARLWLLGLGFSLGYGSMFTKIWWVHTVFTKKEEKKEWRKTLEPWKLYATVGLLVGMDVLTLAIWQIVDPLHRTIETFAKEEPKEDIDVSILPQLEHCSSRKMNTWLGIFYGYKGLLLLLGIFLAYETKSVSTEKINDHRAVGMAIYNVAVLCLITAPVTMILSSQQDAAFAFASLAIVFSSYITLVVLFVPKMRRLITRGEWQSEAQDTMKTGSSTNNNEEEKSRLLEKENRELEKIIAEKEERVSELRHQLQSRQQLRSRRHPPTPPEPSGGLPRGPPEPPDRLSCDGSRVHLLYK
Sequence of GABA-B receptor (O75899 whole entry): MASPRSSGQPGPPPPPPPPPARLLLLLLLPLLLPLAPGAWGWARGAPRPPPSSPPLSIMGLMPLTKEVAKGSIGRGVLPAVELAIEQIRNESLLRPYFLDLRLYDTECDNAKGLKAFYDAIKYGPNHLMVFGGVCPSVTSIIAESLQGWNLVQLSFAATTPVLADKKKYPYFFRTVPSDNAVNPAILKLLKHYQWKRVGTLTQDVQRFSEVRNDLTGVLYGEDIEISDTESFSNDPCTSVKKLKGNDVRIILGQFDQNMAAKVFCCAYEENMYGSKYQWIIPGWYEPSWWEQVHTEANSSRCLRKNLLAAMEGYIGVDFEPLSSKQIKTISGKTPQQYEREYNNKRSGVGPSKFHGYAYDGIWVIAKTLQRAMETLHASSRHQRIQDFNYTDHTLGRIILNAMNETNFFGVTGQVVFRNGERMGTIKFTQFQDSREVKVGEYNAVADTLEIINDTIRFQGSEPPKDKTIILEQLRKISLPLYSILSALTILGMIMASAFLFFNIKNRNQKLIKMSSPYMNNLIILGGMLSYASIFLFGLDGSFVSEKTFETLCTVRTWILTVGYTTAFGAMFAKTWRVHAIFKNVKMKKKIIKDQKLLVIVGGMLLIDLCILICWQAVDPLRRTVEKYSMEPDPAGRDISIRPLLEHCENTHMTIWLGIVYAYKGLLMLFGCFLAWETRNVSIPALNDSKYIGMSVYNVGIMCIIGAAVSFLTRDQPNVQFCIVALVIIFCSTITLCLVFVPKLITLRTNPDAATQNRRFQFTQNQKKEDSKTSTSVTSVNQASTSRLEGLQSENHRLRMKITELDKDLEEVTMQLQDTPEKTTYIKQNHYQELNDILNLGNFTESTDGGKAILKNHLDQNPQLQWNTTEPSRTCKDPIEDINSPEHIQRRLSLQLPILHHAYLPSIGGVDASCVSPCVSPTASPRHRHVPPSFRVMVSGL

[4] = target: T1, GABA-B receptor (Homo sapiens); test: Displacement of [3H]CGP54626 from recombinant HA-tagged GB1 subunit/Flag-tagged GB2 subunit receptor (unknown origin) expressed in CHO cells up to 100 uM by scintillation proximity assay; type: cell-based
[5] = target: Metabotropic glutamate receptor 5 (Homo sapiens) (UniProt P41594); test: Negative allosteric modulation of mGluR5 (unknown origin) expressed in HEK293 cells assessed as inhibition of glutamate-induced Ca2+ release at 50 uM by fluorescence assay; type: functional, cell-based; method in brief: as §1
Sequence of Metabotropic glutamate receptor 5 (Homo sapiens) (P41594 21-1212 limits assumed): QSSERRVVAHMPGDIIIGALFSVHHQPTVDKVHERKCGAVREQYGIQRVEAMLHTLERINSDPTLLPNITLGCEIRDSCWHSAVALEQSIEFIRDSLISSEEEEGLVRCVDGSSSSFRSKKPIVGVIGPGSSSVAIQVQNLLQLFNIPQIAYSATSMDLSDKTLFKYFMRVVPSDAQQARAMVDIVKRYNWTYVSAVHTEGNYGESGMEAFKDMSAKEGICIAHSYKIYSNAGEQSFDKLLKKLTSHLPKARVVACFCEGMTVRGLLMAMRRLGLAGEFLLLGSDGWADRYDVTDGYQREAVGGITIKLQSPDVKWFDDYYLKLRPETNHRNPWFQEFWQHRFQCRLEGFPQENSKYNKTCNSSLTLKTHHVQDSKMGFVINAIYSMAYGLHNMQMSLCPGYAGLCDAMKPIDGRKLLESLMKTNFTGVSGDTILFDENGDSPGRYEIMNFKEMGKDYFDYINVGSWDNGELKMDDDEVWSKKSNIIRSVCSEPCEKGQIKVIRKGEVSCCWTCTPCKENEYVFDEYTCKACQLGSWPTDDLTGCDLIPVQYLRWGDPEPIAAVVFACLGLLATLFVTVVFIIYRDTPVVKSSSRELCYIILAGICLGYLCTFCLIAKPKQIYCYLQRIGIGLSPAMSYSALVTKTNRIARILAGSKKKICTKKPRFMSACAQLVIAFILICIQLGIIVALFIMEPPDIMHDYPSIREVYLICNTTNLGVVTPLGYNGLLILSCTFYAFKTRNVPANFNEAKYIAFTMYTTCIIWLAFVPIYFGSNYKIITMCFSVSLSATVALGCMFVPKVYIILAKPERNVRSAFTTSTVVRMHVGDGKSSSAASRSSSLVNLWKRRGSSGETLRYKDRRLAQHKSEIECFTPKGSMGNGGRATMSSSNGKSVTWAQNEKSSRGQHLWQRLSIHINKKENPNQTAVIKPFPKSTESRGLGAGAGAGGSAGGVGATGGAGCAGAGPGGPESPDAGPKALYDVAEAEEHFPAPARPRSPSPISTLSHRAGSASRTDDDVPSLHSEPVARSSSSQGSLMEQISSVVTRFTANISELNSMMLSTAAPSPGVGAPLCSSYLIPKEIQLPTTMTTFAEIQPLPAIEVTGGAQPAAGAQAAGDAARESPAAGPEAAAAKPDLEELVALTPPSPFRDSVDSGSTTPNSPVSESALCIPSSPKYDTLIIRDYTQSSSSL

[6] = target: Metabotropic glutamate receptor 2 (Homo sapiens) (UniProt Q14416); test: Negative allosteric modulation of mGluR2 (unknown origin) expressed in HEK293 cells co-expressing Gqi9 G-protein assessed as inhibition of glutamate-induced Ca2+ release at 50 uM by fluorescence assay; type: functional, cell-based; method in brief: as §1
Sequence of Metabotropic glutamate receptor 2 (Homo sapiens) (Q14416 19-872 limits assumed): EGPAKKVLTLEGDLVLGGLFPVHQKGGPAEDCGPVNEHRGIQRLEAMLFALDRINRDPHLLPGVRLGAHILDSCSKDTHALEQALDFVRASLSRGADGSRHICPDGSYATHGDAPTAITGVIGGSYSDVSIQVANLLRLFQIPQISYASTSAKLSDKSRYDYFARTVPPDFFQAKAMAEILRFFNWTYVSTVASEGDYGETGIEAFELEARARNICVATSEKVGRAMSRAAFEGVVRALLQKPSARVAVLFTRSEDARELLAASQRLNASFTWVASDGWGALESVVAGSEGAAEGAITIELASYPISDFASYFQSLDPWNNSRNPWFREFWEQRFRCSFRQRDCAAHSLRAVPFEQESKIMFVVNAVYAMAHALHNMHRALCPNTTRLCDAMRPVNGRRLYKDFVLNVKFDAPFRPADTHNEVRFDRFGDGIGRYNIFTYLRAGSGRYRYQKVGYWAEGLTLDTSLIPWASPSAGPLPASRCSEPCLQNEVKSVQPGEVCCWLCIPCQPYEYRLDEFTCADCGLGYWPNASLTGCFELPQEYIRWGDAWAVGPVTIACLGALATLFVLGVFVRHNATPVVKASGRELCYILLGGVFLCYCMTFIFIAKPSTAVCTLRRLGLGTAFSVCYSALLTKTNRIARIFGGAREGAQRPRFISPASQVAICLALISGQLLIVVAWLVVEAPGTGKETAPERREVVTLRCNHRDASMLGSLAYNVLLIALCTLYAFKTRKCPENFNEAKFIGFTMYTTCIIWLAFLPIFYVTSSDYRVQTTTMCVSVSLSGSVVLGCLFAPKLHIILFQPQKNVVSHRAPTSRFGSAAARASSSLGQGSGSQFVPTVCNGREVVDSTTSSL

COC(O)CC(O)c1cc(C(C)(C)C)c(O)c(C(C)(C)C)c1 (stereo not given)
inhibition (HEK293): inactive

CC(C)(C)c1cc(/C=C/C(=O)C(=O)O)cc(C(C)(C)C)c1O
inhibition [1]: Active | inhibition [2]: inactive | inhibition [3]: Dose-dependent effect | IC50 (GABA-B receptor): 37.9 µM | inhibition [4]: inactive | inhibition [5]: inactive | inhibition [6]: inactive

CC(C)(C)c1cc(/C=C/C=O)cc(C(C)(C)C)c1O
inhibition [3]: Dose-dependent effect | IC50 (GABA-B receptor): 21.3 µM
